CendR NRP1 mod – modulators of CendR peptide binding to human neuropilin-1; 0.85% of 360,000 active; FAM-RPARPAR peptide binding to NRP-1, fluorescence polarization; O14786; inhibition, % at 25 µM;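 active = inhibition or corrected inhibition above about 18%, plus a signal ratio from 0.5 to 1.5, limit read from the data, passing the limit was not always enough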
DNA FID counter – displaces DNA intercalator in HCV helicase counter-screen. inhibition, % at 7.9 µM. DNA fluorescent intercalator displacement, fluorescence. AID 1845. 0.17% of 290,000 active; in the data active = inhibition above about 37%;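 also: 0% = vehicle and 100% = reference compound; higher means more ethidium bromide displaced from hairpin DNA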
HCV core dimer – HCV core protein dimerization inhibition | TR-FRET GST/Flag-core106 dimerization, 1536-well | AID 1899 | 0.33% of 300,000 active | inhibition, % at 5 µM;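 active = inhibition above the mean of all tested compounds plus 3 SD, set per screening campaign, cut at about 45% in these data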
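Material: Tagged HCV core106 pair (GST and Flag) | Amount: GST-core106 13.5 nM, Flag-core106 17 nM | Medium: KF-containing HEPES buffer, pH 7.45, DTT, CHAPS, BSA | Reagent: Eu donor and XL665 acceptor anti-tag antibodies | Schedule: 4 h at 22.5 °C | Technique: Time-resolved FRET, ex 340 nm, em 617 and 671 nm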
MEX-5 binding – C. elegans MEX-5 TCR-2 RNA binding activity; MEX-5/FITC-TCR2 RNA binding, fluorescence polarization; hits give low values; activity score (negative = inhibition of binding), % at 10 µM; 0.38% of 300,000 active; AID 1832;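 active = inhibition past about -25% in most replicates, and total fluorescence under double the plate's negative control median, limit read from the data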;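 also: 0% = DMSO and -100% = 5 µM competing unlabeled TCR2 RNA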
Target sequence (Q9XUB2 whole entry, looked up): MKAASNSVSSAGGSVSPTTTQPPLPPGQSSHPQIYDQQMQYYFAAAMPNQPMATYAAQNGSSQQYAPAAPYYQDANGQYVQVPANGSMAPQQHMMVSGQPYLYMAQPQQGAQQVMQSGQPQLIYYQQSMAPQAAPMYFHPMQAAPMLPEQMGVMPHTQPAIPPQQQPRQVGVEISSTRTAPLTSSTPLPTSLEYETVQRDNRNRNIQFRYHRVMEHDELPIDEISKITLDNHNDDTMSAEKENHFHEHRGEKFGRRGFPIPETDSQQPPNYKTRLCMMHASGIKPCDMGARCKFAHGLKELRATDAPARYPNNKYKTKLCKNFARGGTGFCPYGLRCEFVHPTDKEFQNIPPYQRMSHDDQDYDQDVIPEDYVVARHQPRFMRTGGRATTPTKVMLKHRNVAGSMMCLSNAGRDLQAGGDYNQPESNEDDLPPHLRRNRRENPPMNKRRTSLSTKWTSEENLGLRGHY
An asterisk follows results filed as active; / = no result shown. This is a sample that favours compounds with a hit; in the whole collection about 1.5% have one here.

SMILES	CendR NRP1 mod	DNA FID counter	HCV core dimer	MEX-5 binding
CC1(C)OC(=O)C2=C(C[C@@H](C3CCCCC3)O[C@@H]2c2ccc(F)cc2)O1	-20	/	/	/
CC(/C=N\NC(=O)c1cccnc1)c1ccccc1 (stereo unspecified)	33*	-2	-3	0
CCN(CC)Cc1cc(Nc2ccnc3cc(Cl)ccc23)ccc1O	-2	69*	-3	-1
O=C(Nc1ccccc1N1CCOCC1)[C@@H]1O[C@H](CO)[C@H](O)[C@H](O)[C@H]1O	32*	/	/	/
O=C1C2C(c3ccccc3)C=CC(c3ccccc3)C2C(=O)N1CCCO (stereo unspecified)	22*	-32	-3	-1
CC1(C)S[C@@H]2C(C(=O)OCc3ccccc3)NC(=O)N2C1C(=O)OCc1ccccc1 (stereo partly specified)	34*	/	-10	-1
C=CCN(CC=C)S(=O)(=O)c1ccc(NC(=S)NC(=O)/C=C/c2ccc(C)cc2)cc1	7	-5	17	5
CCCCCCNC(=O)c1cc(-c2ccco2)nc2ccccc12	-22	-25	64*	2
CCC(NC(C)C)C(O)c1ccc(O)c(O)c1 (stereo unspecified)	-6	-1	7	-29*
Cc1noc(C)c1C(=O)N1CCC1(C)C(=O)NS(=O)(=O)c1cccc(Cl)c1 (stereo unspecified)	41*	/	/	/
Cc1ccc(CN2CC(N3CCCC3)CS2(=O)=O)cc1 (stereo unspecified)	3	/	/	/
O=C(Nc1nc2ccccc2s1)c1ccc2sc([C@H]3C[C@H](O)[C@@H](CO)O3)nc2c1	0	/	/	/
C[C@H]1CCC[C@@]2(O[C@@H](CCO)C[C@@H](O)[C@@H]2O)O1	25*	/	-15	-1
O=S(=O)(O)c1cc(O)c2cc(Nc3ccccc3)ccc2c1	42*	/	/	/
Cc1ccc(CN2CCS(=O)(=O)CC2)cc1	27*	1	-7	0
CCCCC1=CC2=CC(=O)C(C)(OC(=O)CC)C(=O)C2=CN1C(CO)CO (stereo unspecified)	35*	/	6	2
CC(=O)Nc1cc(-c2ccccc2)cn2c(-c3cccc(C(C)=O)c3)cnc12	-27	/	/	/
Oc1ccc(/C=N/N2CCCCC2)c(O)c1O	12	-14	-2	-29*
CCN1CCN(c2ncc(C(=O)Nc3cc(Cl)c(OC)cc3OC)c3ccccc23)CC1	-17	-1	/	-2
COc1ccc(NC(=O)c2sc3nc(Cc4ccccc4)cc(C(F)(F)F)c3c2N)cc1OC	20	1	1	1
CCOc1ccc2nc3cc(NCc4ccc(OC)cc4)ccc3c(N)c2c1	146	7	41	-33*
CCOC(=O)C1(C)CCN1C(=O)c1ccc2c(c1)CCO2 (stereo unspecified)	2	/	/	/
CCN(CC)C(=O)C1=C(C)N(Cc2ccc(OC)cc2)C(=O)C(CC(=O)NCCN2CCOCC2)C1 (stereo unspecified)	2	/	/	/
CCC(C)NC(=O)c1cnn2c1NC(c1cccs1)CC2C(F)(F)F (stereo unspecified)	22*	-13	-3	-2
CCOC(=O)[C@H]1[C@H]2COc3cc(OC)ccc3[C@@H]2N2C(=O)CN(Cc3ccco3)C(=O)[C@@]12C	10	/	/	/
SMILES	CendR NRP1 mod	DNA FID counter	HCV core dimer	MEX-5 binding
COc1ccc(/C=N/NC(=O)c2cccc(NC(=O)c3ccccc3Cl)c2)c(OC)c1	32*	-26	6	0
CCOC(=O)CSc1nnc2c3ccccc3n(C)c2n1	26*	-8	-14	0
OC(C#Cc1ccccn1)c1cccs1 (stereo unspecified)	9	0	-1	-35*
O=C(OCc1ccccc1)N(CCF)c1cn(Cc2ccccc2)c(=O)n(Cc2ccccc2)c1=O	-2	/	/	/
COC(=O)c1nc2n(n1)C(c1ccc(OC)c(OC)c1OC)C1=C(CCCC1=O)N2 (stereo unspecified)	18*	-9	-1	1
COCCNC(=O)C1CC(c2ccc(C(F)(F)F)cc2)=NO1 (stereo unspecified)	28*	/	-5	1
Fc1ccc(CNc2nc(-c3ccco3)cc(C(F)(F)F)n2)cc1	-17	-6	33	1
CC(C)NC(=O)C1(C)CN(S(C)(=O)=O)CC(=O)N1C1CCCCCC1 (stereo unspecified)	6	/	/	/
CC(=O)Oc1ccc(C2OC(=O)c3ccccc3N2C(C)=O)cc1 (stereo unspecified)	0	0	3	0
CC1=Nc2cccc3cccc(c23)N1C	9	9	-29	-29*
Cn1cc([C@]2(O)C(=O)Nc3ccc(Br)cc32)c2ccccc21	1	/	/	/
COC(=O)c1c(NC(=O)COC(=O)c2ccc(NC(=O)CC#N)cc2)sc2c1CCCCC2	-91	-14	62*	1
Cc1cc(C)cc(N(C(=O)CNS(=O)(=O)c2ccccc2)C(C(=O)NCc2ccccc2)c2ccc(C)o2)c1 (stereo unspecified)	10	-43	16	/
C#CCOCCOCCOCCNc1nc(N2CCN(C(=O)[C@H](Cc3ccc(O)cc3)n3cc([C@@H](N)CC(C)C)nn3)CC2)nc(N2CCN(C(=O)[C@H](Cc3ccc(O)cc3)n3cc([C@@H](N)CC(C)C)nn3)CC2)n1	/	57*	-25	-1
O=C(O)c1ccc(N2CCCCCC2)c(N2C(=O)c3ccccc3C2=O)c1	26*	-32	-2	-2
C=CCN(CC=C)S(=O)(=O)c1ccc(NC(=S)NC(=O)/C=C/c2cccc3ccccc23)cc1	-15	-14	56*	-2
COc1ccc(CN2C(=O)c3ccccc3C2c2nnnn2C(C)C)cc1 (stereo unspecified)	16	/	/	/
O=C(NCCc1ccccc1)c1ccc(NC(=O)C2CCCC2)cc1	0	/	/	/
CC1CCCCN1S(=O)(=O)c1ccc(C(=O)N(CCCN(C)C)c2nc3ccc(Br)cc3s2)cc1 (stereo unspecified)	5	38*	-28	-2
CCC(CC)c1nnc(NC(=O)c2cccc(S(=O)(=O)N3CCOCC3)c2)s1	26*	/	/	/
COc1ccc(OC)c(C2=C/C(=C/c3ccccn3)C(=O)O2)c1	89	-17	4	-42*
Oc1ccc(/C=N/N(c2ccccc2)c2ccccc2)cc1O	17	-4	16	-3
COc1ccccc1NC(=S)N1CCN(Cc2ccc3c(c2)OCO3)CC1	5	-5	-7	1
CN(C)CCNc1c2c(nc3ccccc13)CCC2	2	45*	-3	-1
Cc1cccc(-c2cc(C(=O)Nc3ccc4c(c3)OCCO4)c3ccccc3n2)c1	9	-1	15	0
SMILES	CendR NRP1 mod	DNA FID counter	HCV core dimer	MEX-5 binding
COc1cccc(NC(=O)CN(C)C(=O)c2cccc(NS(=O)(=O)c3ccc(Br)cc3)c2)c1	0	/	/	/
C#CCOCCOCCOCCNc1nc(N2CCN(C(=O)C(Cc3cc4ccccc4[nH]3)n3cc(C(N)C(C)CC)nn3)CC2)nc(N2CCN(C(=O)C(Cc3cc4ccccc4[nH]3)n3cc(C(N)C(C)CC)nn3)CC2)n1 (stereo unspecified)	12	38*	1	11
CC1(C)OC2CC(=O)OCC23C1CC(=O)C1(C)C3CCC2(C)C(c3ccoc3)OC(=O)C3OC321 (stereo unspecified)	7	/	/	/
COc1ccc(CC(C)N2CCN(c3ccccc3OC)CC2)cc1OC (stereo unspecified)	13	-2	-1	0
CCCCNC(=O)C1(C)CCCCN1CC(=O)c1ccc(OC)cc1 (stereo unspecified)	-12	/	/	/
CCCCC(c1nnnn1CC1CCCO1)N1CCN(c2nc3ccccc3s2)CC1 (stereo unspecified)	18*	-31	/	0

From PubChem
